Experimental data collected from several papers.
Compare with care: the assays were run in different laboratories.
Target: Sodium-dependent noradrenaline transporter (SLC6A2, Homo sapiens, UniProt P23975)

Compound | read-out | action | technique | cell line | concentration | inhibition [%]
COc1ccc(S(=O)(=O)N2CCCCC2)cc1C | ligand displacement | – | radioligand | – | 10 µM | < 30
Cc1noc([C@H]2C[C@@H](c3ccc(C(F)(F)F)cc3)CN(C(=O)N3CCS(=O)(=O)C3)C2)n1 | cell-free assay | – | – | – | 10 µM | -20.2
Clc1ccc2c(C3CCN(CCc4c[nH]c5ccccc45)CC3)c[nH]c2c1 | ligand displacement | – | radioligand | – | 10 µM | 90
COc1ccc(C(CN(C)C)C2(O)CCCCC2)cc1 (stereo not drawn) | transporter uptake | inhibitor | – | HEK293 | 1 µM | 28.8
CC(C)(C)c1ccc(C(=O)Nc2cc(Cl)c(-c3ccccc3)cc2C(=O)O)cc1 | ligand displacement | – | radioligand | – | 10 µM | 91
O=C(Nc1cccnn1)N1CCN([C@@H]2CCOc3cc(C(F)(F)F)ccc32)CC1 | ligand displacement | – | – | – | 20 µM | 15
Fc1ccc(C(OCCN2CCN(CCCc3ccccc3)CC2)c2ccc(F)cc2)cc1 | transporter uptake | inhibitor | – | HEK293 | 1 µM | 89.9
COCc1c(-c2cc3cc(C)cc(OC)c3s2)c2c(N)ncnn2c1CN1CCNC(=O)C1 | ligand displacement | – | radioligand | – | 10 µM | 47
CS(=O)(=O)N1CCCC(NC(=O)[C@H](CCC2CCCCC2)NC(=O)c2ccc(CNC(=O)c3cnc4ccccn34)cc2)C1 (stereo partly drawn) | cell-free assay | – | – | – | 10 µM | 3
CC(C)N1CCC[C@H]1CNC(=O)c1cn(C2CCCC2)c(=O)c2c1c1ccccc1n2C | ligand displacement | – | radioligand | – | 10 µM | 28
CN(CCN1CCC(OC(=O)Nc2ccccc2-c2ccccc2)CC1)C(=O)c1ccc(CN2CCC(C(N)=O)CC2)cc1 | ligand displacement | – | radioligand | – | 1 µM | 1
CCN(CC)CCCC[C@H](NC(=O)[C@H](CC(C)C)NC(=O)[C@H](C)NC(=O)[C@H](Cc1ccccc1)NC(=O)c1ccc(C(C)(C)C)cc1)C(=O)N[C@@H](CO)C(=O)OC | ligand displacement | – | radioligand | – | 10 µM | -13
